Tn7 DDE FP: inhibitors of Tn7 peptide binding to fibrin DD(E), primary screen, biochemical, fluorescence polarization, human fibrin, Tn7 probe; hit rate 0.13% among 370,000; FP displacement of FITC-Tn7 peptide from fibrin DD(E); 0% = median of compound wells per plate; Fibrinogen beta chain (Homo sapiens), P02675; inhibition, % at 8.3 µM;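 active = inhibition above the mean of compounds falling within the control limits plus 3 SD of them, cut at about 14% in these data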;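 also: 0% = plate median of compound wells and 100% = 10 µM Aha-Tn7 peptide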
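Assay system: Human fibrin DD(E) protein | Medium: Tris buffer with calcium and detergent, pH 7.8 | Reagent: 0.1 µM fluorescent Tn7 | Compound dosing: Single point at 8.3 µM | Times: 10 min preincubation, 3 h with tracer, room temperature | Detection: Fluorescence polarization of the labelled Tn7 tracer | Controls: Aha-Tn7 high control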
DDE Tn6 FP inh: inhibitors of Tn6 peptide binding to fibrin DD(E), primary screen, biochemical, fluorescence polarization, human fibrin, Tn6 probe. Fibrinogen beta chain (Homo sapiens), P02675. Fibrin DD(E) TRITC-Tn6 fluorescence polarization displacement. inhibition, % at 8.3 µM. hit rate 0.21% among 370,000;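 active = inhibition above a per-campaign cutoff: mean of compounds within control limits plus 3 SD, cut at about 15% in these data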;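 also: 0% = median of all compound wells on the plate and 100% = blocking peptide control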
ADAM17 inh: ADAM17 inhibitors, primary screen, biochemical, QFRET; hit rate 0.83% among 370,000; recombinant ADAM17, EDANS/DABCYL FRET peptide cleavage; Disintegrin and metalloproteinase domain-containing protein 17 (Homo sapiens), P78536; inhibition, % at 6.95 µM; AID 720648, 2013;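 active = inhibition above the mean of compounds lying between control limits plus 3 SD, set per campaign, cut at about 8.5% in these data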;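 also: 0% = DMSO-only wells as the low control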
ADAM10 inh: human ADAM10 inhibitors, primary screen, biochemical, QFRET, HTS; Disintegrin and metalloproteinase domain-containing protein 10 (Homo sapiens), O14672; recombinant ADAM10, EDANS/DABCYL FRET peptide cleavage, 3 h; inhibition, % at 7 µM; hit rate 0.62% among 370,000; AID 720582, 2013;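 active = inhibition above a per-campaign cutoff equal to the mean of compounds falling between control-based bounds plus 3 SD, cut at about 20% in these data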;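 also: 0% = DMSO wells while the 100% control is not disclosed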
PLC-beta3 inh: human PLC-beta3 inhibitors, primary screen, biochemical, fluorescence; inhibition, % at 12.2 µM; Purified PLC-beta3, fluorogenic substrate; hit rate 0.18% among 370,000; 1-phosphatidylinositol 4,5-bisphosphate phosphodiesterase beta-3 (Homo sapiens), Q01970; in the data active = inhibition above about 11%;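 also: 0% = median of compound wells on plate and 100% = full blocker control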
PLCg1 inh: PLC-gamma1 enzyme inhibitors, primary screen, biochemical, fluorescence, purified enzyme; 1-phosphatidylinositol 4,5-bisphosphate phosphodiesterase gamma-1 (Homo sapiens), P19174; fluorogenic substrate; inhibition, % at 12.2 µM; hit rate 0.84% among 370,000
PLCgamma1 ctr: PLC-gamma1 enzyme inhibitors, counter-screen for PLC-beta3 inhibitor project, biochemical, fluorescence; inhibition, % at 12.3 µM; hit rate 3.1% among 3,300; AID 743258, 2014; shares compounds with PLCg1 inh; purified PLC-gamma1, fluorogenic substrate
PLCb3 confirm: PLC-beta3 inhibitor confirmation, biochemical, fluorescence, purified enzyme; AID 743261, 2014; hit rate 1% among 3,300; fluorogenic substrate fluorescence; shares compounds with PLCg1 inh; inhibition, % at 12.3 µM; in the data active = inhibition above about 11%
* = called active by the depositor; / = not tested or not shown; ! = not active in a repeat. Hits are enriched below; roughly 2.3% of the tested compounds scored in any of these assays. Rule as the data show it, unless noted: active = inhibition above about 9.5%; inactive = the rest.

SMILES | Tn7 DDE FP | DDE Tn6 FP inh | ADAM17 inh | ADAM10 inh | PLC-beta3 inh | PLCg1 inh | PLCgamma1 ctr | PLCb3 confirm
COC(=O)C1CN(Cc2cn(CCOC(C)=O)nn2)CCS(=O)(=O)N1Cc1ccc(OC)cc1 (centres undefined) | -7 | 1 | 2 | 5 | 4 | 5 | / | /
COc1ccc(CCN(C)C2CCCN(C(=O)CCC(F)(F)F)C2)cc1OC (centres undefined) | -1 | 8 | -1 | 13 | -8 | 9.6* | -1 | -3
CNc1nc2c(c(=O)[nH]c(=O)n2C)n1CCCc1ccccc1 | 0 | -6 | -3 | -2 | -5 | 1 | / | /
O=C(Nc1ccc(S(=O)(=O)N2CCCC2)cc1)c1ccccc1 | 0 | 0 | -5 | -7 | -5 | -3 | / | /
CCCn1c(=O)c(F)cn(Cc2ccc(OC)c([N+](=O)[O-])c2)c1=O | 2 | 4 | 5 | 0 | 12* | 4 | -5 | 0
O=S(=O)(c1ccccc1)c1ccccc1/C=N\O | -5 | 5 | 2 | 0 | 1 | 11* | -4 | -5
Cc1ccc(C)c(N2CCN(S(=O)(=O)c3ccc(-c4ccc(=O)[nH]n4)o3)CC2)c1 | 4 | 1 | 5 | 7 | -2 | -2 | / | /
COC(=O)C1CN(CCO)CCS(=O)(=O)N1Cc1cn(Cc2cccc(Cl)c2)nn1 (centres undefined) | -2 | 0 | -4 | -1 | 5 | 0 | / | /
CC1CC(C)CN(C(=O)c2ccc(CSc3nc4ccncc4[nH]3)cc2)C1 (centres undefined) | -7 | 6 | 0 | 6 | 14* | 9 | -10 | -4
CCc1cc(C(=O)NNC(=O)CCl)sc1C | 0 | -5 | -2 | -6 | 2 | 11* | -3 | -2
COc1cccc(NC(=O)CN(c2ccc(C)cc2)S(=O)(=O)c2c(C)nn(C)c2C)c1 | 1 | -7 | 4 | 11 | 12* | 2 | -2 | 2
CC(C)(C)c1cc(=O)n(-c2ccccc2)[nH]1 | -2 | 9 | 0 | 1 | 9 | 28* | 7 | 2
CC(=O)Nc1ccc(S(=O)(=O)NCC2CCC(C(=O)N3CCCCC3)CC2)cc1 (centres undefined) | 3 | 2 | -4 | 6 | -8 | 9.9* | -4 | -3
CCOc1ccc(NC(=O)CSCc2cnn(-c3ccccc3)c2-n2cccc2)cc1 | 0 | -2 | 1 | 8 | -5 | 10* | 1 | -7
C[C@H](O)[C@@H]1CN2CCc3ccc(N4CCOCC4)cc3[C@@H]2C[C@@H]1N(C)C(=O)c1ccccc1F | 0 | -12 | -6 | -17 | -15 | -11 | / | /
CCOc1ccc(-n2c(COc3ccc(C)cc3)nnc2SCC(=O)Nc2ccc(F)c(F)c2)cc1 | 3 | 4 | 3 | 12 | 0 | 1 | / | /
O=C(O)c1ccccc1C(=O)Nc1ccc(S(=O)(=O)N2CCCC2)cc1 | -5 | 3 | 6 | 6 | 5 | 10* | -3 | 2
CN1CCN(C(=S)Nc2ccc(Cl)cc2Cl)CC1 | -6 | 0 | -1 | 10 | 2 | 10* | 0 | 3
O=C1NC(Cc2ccccc2)c2nc3cc(F)ccc3c(=O)n2-c2ccccc21 (centres undefined) | 5 | -3 | 6 | 0 | -1 | 11* | -5 | -5
Cc1ccc2c(c1)-n1c(nc3cc(F)ccc3c1=O)C(Cc1ccccc1)NC2=O (centres undefined) | 2 | -1 | -3 | -2 | 1 | -1 | / | /
CCOc1cc(/C=N/NC(=O)N/N=C/c2ccc(O)c(OCC)c2)ccc1O | -8 | -4 | -2 | 8 | 13* | 6 | 4 | -2
Fc1ccc(CSc2ncnc3c2oc2ccccc23)cc1 | -6 | -5 | 4 | 8 | 4 | 10* | -6 | -5
COc1cccc(N2C(N)=NC(N)=NC2(C)C)c1 | -1 | 1 | -5 | -1 | 2 | 2 | / | /
CC(C)Oc1ccc(C(=O)Nc2ccc(NC(=O)c3ccco3)c(Cl)c2)cc1 | 4 | 6 | -4 | -14 | 15* | -2 | -23 | -1
C[C@H](CO)N1C[C@H](C)[C@@H](CN(C)C(=O)Nc2ccccc2)Oc2c(NS(=O)(=O)c3ccc(F)cc3)cccc2C1=O | 0 | -6 | 5 | 1 | 11* | 5 | -4 | -1
SMILES | Tn7 DDE FP | DDE Tn6 FP inh | ADAM17 inh | ADAM10 inh | PLC-beta3 inh | PLCg1 inh | PLCgamma1 ctr | PLCb3 confirm
Cc1ccc(NS(=O)(=O)c2ccc(OCC(=O)NCc3ccncc3)cc2)cc1 | 0 | -1 | 5 | 6 | 11* | 3 | -7 | -1
Cc1ccc(S(=O)(=O)c2ccc(Cl)cc2)cc1S(=O)(=O)NC(C)C(=O)O (centres undefined) | -9 | -11 | 3 | -12 | -2 | 10* | -6 | -3
COC(=O)[C@]1(C)N[C@H](c2ccc(-c3cccc(Cl)c3)cc2)[C@@H]2C(=O)N(C)C(=O)[C@@H]21 | 2 | 1 | 1 | -10 | 1 | 0 | / | /
O=C(Nc1ccc(OCC(F)(F)C(F)F)c(C(F)(F)F)c1)c1ccccc1O | -8 | -4 | -2 | -15 | -39 | -37 | / | /
CC(=O)c1ccc(OCC(C)C)c(CC(C(N)=O)C(N)=O)c1 | -3 | -4 | 5 | 0 | 12* | 7 | -6 | 1
CCN(C(=O)COC(=O)c1ccc(C=O)cc1)c1c(N)n(Cc2ccccc2)c(=O)[nH]c1=O | -1 | -2 | -9 | -14 | -24 | 19* | 0 | -13
O=S1(=O)c2ccc(Br)cc2OC[C@@H](Cc2ccccc2)N1Cc1cn(Cc2ccccc2)nn1 | -7 | 0 | -1 | 0 | -1 | 3 | / | /
CCCC(=O)OCC(=O)Nc1ccc(N=Nc2ccccc2)cc1 | 5 | 1 | 5 | 9 | 9 | 9.6* | 3 | 2
COCCCNC(=O)CN1C(=O)C2CCCCN2C(=O)c2ccccc21 (centres undefined) | 4 | -6 | -3 | -11 | -4 | -1 | / | /
COC(CNC(=O)CC1C(=O)N(Cc2ccccc2)C(C)c2nc3ccccc3n21)OC (centres undefined) | 2 | 2 | 0 | -4 | 1 | 3 | / | /
